Measured values reported in ChEMBL document CHEMBL3797146, “FimH Antagonists: Phosphate Prodrugs Improve Oral Bioavailability” (J Med Chem, 2016).

Columns and labels:
[1] = Thermodynamic solubility of the compound in 50 mM pH 6.5 phosphate buffer by LC-MS method; format: physicochemical; details: read-out: Therm_solubility
Summary of the method: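 Thermodynamic solubility determined in phosphate buffer (50 mM, pH 6.5).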

[2] = Stability in buffer simulated gastric fluid assessed as parent compound remaining in absence of pepsin after 2 hrs; details: buffer simulated gastric fluid without pepsin
[3] = Stability in fasted state simulated gastric fluid assessed as parent compound remaining in absence of pancreatin after 2 hrs; format: ADME, tissue-based, Stomach; details: fasted state simulated gastric fluid without pancreatin; read-out: Stability
[4] = Stability in fasted state simulated gastric fluid assessed as parent compound remaining in absence of pepsin after 2 hrs; format: ADME, tissue-based, Stomach; details: fasted state simulated gastric fluid without pepsin; read-out: Stability
Summary of the method: (§1)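 Compound incubated for 120 min in fasted- or fed-state simulated gastric fluid, in simulated gastric fluid, or in buffer sGF (sGF prepared without pepsin), with water as reference medium. Remaining compound is expressed as percent of the t=0 concentration, as the mean of triplicates ± SD.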

[5] = Stability in water assessed as parent compound remaining in absence of pepsin after 2 hrs; format: physicochemical; details: read-out: Stability; summary of the method: as §1
[6] = Stability in simulated gastric fluid assessed as parent compound remaining in absence of pepsin after 2 hrs; format: ADME, tissue-based, Stomach; details: simulated gastric fluid without pepsin; read-out: Stability; summary of the method: as §1
Mus musculus [7] = assay: Cmax in C3H/HeN mouse assessed as compound 4 level at 10 mg/kg, po administered as single dose by LC-MS method; format: ADME, organism-based; set-up: dose 10 mg/kg, route oral; details: in vivo
Summary of the method: (§2)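 Single oral dose given to female C3H/HeN mice. Active principle was measured in urine over 0–24 h, and Cmax, Tmax and urine AUC0–24 were derived from the concentration profiles. The 7.7 mg/kg dose was given as a suspension. Values are means with SD for groups of three mice, or five at 7.7 mg/kg.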

[8] = Stability in water assessed as parent compound remaining in absence of pancreatin after 2 hrs; format: physicochemical; details: read-out: Stability
[9] = Stability of the compound assessed as half life for human Caco2 cells phosphatase mediated compound hydrolysis at 62.5 uM by LC-MS method; format: ADME, cell-based; details: Caco-2 cells
Summary of the method: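 Prodrug in Dulbecco's Modified Eagle's Medium (62.5 µM) applied to the apical chamber of the Caco-2 system. Unchanged prodrug was monitored by LC-MS, and t1/2 was calculated from remaining prodrug concentration versus incubation time.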

[10] = Stability in fed state simulated gastric fluid assessed as parent compound remaining in absence of pancreatin after 2 hrs; format: ADME, tissue-based, Stomach; details: fed state simulated gastric fluid without pancreatin; read-out: Stability
Mus musculus [11] = assay: Tmax in C3H/HeN mouse assessed as compound 4 level at 10 mg/kg, po administered as single dose by LC-MS method; format: ADME, organism-based; details: in vivo; summary of the method: as §2
[12] = AUC (0 to 24 hrs) in C3H/HeN mouse urine assessed as compound 4 level at 10 mg/kg, po administered as single dose by LC-MS method; format: ADME, organism-based; set-up: dose 10 mg/kg, time < 24 hr, route oral; details: in vivo; summary of the method: as §2
[13] = Stability in buffer simulated gastric fluid assessed as parent compound remaining in absence of pepsin after 2 hrs; format: ADME, tissue-based, Stomach; details: buffer simulated gastric fluid without pepsin; read-out: Stability; summary of the method: as §1
[14] = Stability in simulated gastric fluid assessed as parent compound remaining in absence of pancreatin after 2 hrs; format: ADME, tissue-based, Stomach; details: simulated gastric fluid without pancreatin; read-out: Stability
[15] = Stability in fed state simulated gastric fluid assessed as parent compound remaining in absence of pepsin after 2 hrs; format: ADME, tissue-based, Stomach; details: fed state simulated gastric fluid without pepsin; read-out: Stability; summary of the method: as §1
Mus musculus [16] = assay: Cmax in C3H/HeN mouse assessed as compound 5 level at 10 mg/kg, po administered as single dose by LC-MS method; format: ADME, organism-based; set-up: dose 10 mg/kg, route oral; details: in vivo; summary of the method: as §2
[17] = AUC (0 to 24 hrs) in C3H/HeN mouse urine assessed as compound 5 level at 10 mg/kg, po administered as single dose by LC-MS method; format: ADME, organism-based; set-up: time < 24 hr, dose 10 mg/kg, route oral; details: in vivo; summary of the method: as §2
Mus musculus [18] = assay: Tmax in C3H/HeN mouse assessed as compound 5 level at 10 mg/kg, po administered as single dose by LC-MS method; format: ADME, organism-based; details: in vivo; summary of the method: as §2
[19] = Drug metabolism in human Caco2 cells assessed as active parent compound level in basolateral side at 62.5 uM applied at apical compartment measured after 60 mins by LC-MS method; format: ADME, cell-based; details: caco-2, 1 h
Summary of the method: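 Caco-2 monolayer. Test article in Dulbecco's Modified Eagle's Medium at 62.5 µM was applied to the apical chamber. After 60 min, the active principle that had accumulated in the basal receiver chamber was quantified.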

Row | Structure (SMILES) | solubility thermodynamic [1] | remaining at 2 h [2] | remaining at 2 h [3] | remaining at 2 h [4] | remaining at 2 h [5] | remaining at 2 h [6] | remaining at 2 h [8] | half-life at 62.5 µM [9] | remaining at 2 h [10] | remaining at 2 h [13] | remaining at 2 h [14] | remaining at 2 h [15] | further results
1 | N#Cc1ccc(-c2ccc(O[C@H]3O[C@H](CO)[C@@H](OP(=O)([O-])[O-])[C@H](O)[C@@H]3O)c(Cl)c2)cc1.[Na+].[Na+] | > 3000 µg/mL | > 80% | > 80% | > 80% | > 80% | > 80% | > 80% | 43 min | > 80% | > 80% | > 80% | > 80% | Cmax (Mus musculus [7]): 57000 ng/mL; Tmax (Mus musculus [11]): 26.4 min; AUC [12]: 226.4 µg·h/mL
2 | N.N.O=P(O)(O)O[C@H]1[C@H](O)[C@H](O)[C@@H](Oc2ccc(-c3ccccc3)cc2)O[C@@H]1CO | 2700 µg/mL | – | – | – | – | – | – | > 60 min | – | – | – | – | –
3 | N#Cc1ccc(-c2ccc(O[C@H]3O[C@H](COP(=O)([O-])[O-])[C@@H](O)[C@H](O)[C@@H]3O)c(Cl)c2)cc1.[Na+].[Na+] | > 3000 µg/mL | > 80% | > 80% | > 80% | > 80% | > 80% | > 80% | 48 min | > 80% | > 80% | > 80% | > 80% | –
4 | N.N.O=P(O)(O)O[C@@H]1[C@@H](Oc2ccc(-c3ccccc3)cc2)O[C@H](CO)[C@@H](O)[C@@H]1O | > 3000 µg/mL | – | – | – | – | – | – | 12 min | – | – | – | – | –
5 | N.N.O=P(O)(O)O[C@@H]1[C@H](O)[C@@H](Oc2ccc(-c3ccccc3)cc2)O[C@H](CO)[C@H]1O | > 3000 µg/mL | – | – | – | – | – | – | 13 min | – | – | – | – | –

Now from value to molecule, other results behind:

Row | solubility thermodynamic [1] | remaining at 2 h [2] | remaining at 2 h [3] | remaining at 2 h [4] | remaining at 2 h [5] | remaining at 2 h [6] | remaining at 2 h [8] | half-life at 62.5 µM [9] | remaining at 2 h [10] | remaining at 2 h [13] | remaining at 2 h [14] | remaining at 2 h [15] | Structure (SMILES) | further results
6 | > 3000 µg/mL | > 80% | > 80% | > 80% | > 80% | > 80% | > 80% | 13 min | > 80% | > 80% | > 80% | > 80% | N#Cc1ccc(-c2ccc(O[C@H]3O[C@H](CO)[C@@H](O)[C@H](O)[C@@H]3OP(=O)([O-])[O-])c(Cl)c2)cc1.[Na+].[Na+] | –
7 | > 3000 µg/mL | – | – | – | – | – | – | > 60 min | – | – | – | – | N.N.O=P(O)(O)OC[C@H]1O[C@H](Oc2ccc(-c3ccccc3)cc2)[C@@H](O)[C@@H](O)[C@@H]1O | –
8 | > 3000 µg/mL | – | – | – | – | – | – | 11 min | – | – | – | – | N.N.O=[N+]([O-])c1ccc2c(c1)CCN2c1ccc(O[C@H]2O[C@H](COCOP(=O)(O)O)[C@@H](O)[C@H](O)[C@@H]2O)cc1 | Cmax (Mus musculus [16]): 4500 ng/mL; AUC [17]: 24.6 µg·h/mL; Tmax (Mus musculus [18]): 180 min; Drug metabolism [19]: Dose-dependent effect
9 | > 3000 µg/mL | – | – | – | – | – | – | 12 min | – | – | – | – | N#Cc1ccc(-c2ccc(O[C@H]3O[C@H](CO)[C@@H](O)[C@H](OP(=O)([O-])[O-])[C@@H]3O)c(Cl)c2)cc1.[Na+].[Na+] | Cmax (Mus musculus [7]): 40700 ng/mL; Tmax (Mus musculus [11]): 54 min; AUC [12]: 103.9 µg·h/mL; Drug metabolism [19]: Dose-dependent effect
